Assay results from ChEMBL document CHEMBL6134796, “Development and Evaluation of Indole-Based Phospholipase D Inhibitors for Lung Cancer Immunotherapy” (J Med Chem, 2025).
Active and inactive are the calls of the source. No cut-off for these calls is given here.

What was measured:
A549 [1] = test: Inhibition of PLD1 L425A mutant (unknown origin) overexpressed in human A549 cells; type: cell-based
In short: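 A549 cells transfected with wild-type PLD1, PLD1 mutants (L425A, F614A, F789A) or PLD2, then compound-treated. PLD activity measured as [3H]phosphatidylbutanol formed in the presence of 1-butanol after [3H]myristic acid labeling, expressed as % of total lipid cpm. At least three independent experiments.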

A549 [2] = test: Cytotoxicity against human A549 cells assessed as inhibition of cell growth incubated for 48 hrs by WST-1 assay; type: functional, cell-based; conditions: A549, 48 h
HCC44 = test: Cytotoxicity against human HCC44 cells assessed as inhibition of cell growth incubated for 48 hrs by WST-1 assay; type: functional, cell-based; conditions: HCC44, 48 h
In short: (§1)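 WST-1 viability assay. Cells seeded at 5 × 10^3 per well and incubated 24 h at 37 °C, then exposed to drug for 48 h. Absorbance read at 450 nm, in triplicate. IC50 taken as the concentration giving 50% growth inhibition versus control.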

NCI-H460 = test: Cytotoxicity against human NCI-H460 cells assessed as inhibition of cell growth incubated for 48 hrs by WST-1 assay; type: functional, cell-based; conditions: NCI-H460, 48 h; in short: as §1
A549 [3] = test: Inhibition of colony formation in human A549 cells incubated for 48 hrs by crystal violet staining based analysis; type: functional, cell-based
In short: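 A549 cells seeded at 500 to 1,000 per well; compound added 48 h after seeding, then 48 h further incubation; medium changed every 3 days, kept 10 days total; fixed in 4% PFA 20 min, crystal violet 30 min; colonies counted by image analysis.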

A549 [4] = test: Induction of apoptosis in human A549 cells by annexin V and PI staining based flow cytometry analysis; type: functional, cell-based
A549 [5] = test: Induction of apoptosis in human A549 cells increase in caspase-3 level; type: functional, cell-based
In short: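 Cells plated at about 40% density and treated at 10 μM for 48 h, with Ac-DEVD-CHO as the caspase-3 inhibitor control. Incubated with 1 μM NucView 488 caspase-3 substrate in PBS for 30 min at room temperature. Stained with 1 μM Hoechst 33342 and fluorescence quantified on a plate reader.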

A549 [6] = test: Enhancement of macrophage induced phagocytosis in CFSE labelled human A549 cells assessed as increase on CD11b+CFSE macrophage […] at 5 to 20 uM incubated for 48 hrs by flow cytometric analysis; type: functional, cell-based; conditions: dose 5-20 µM
In short: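 A549 cells treated 48 h in RPMI/10% FBS, then labeled with 1 μM CFSE. Co-cultured 1:1 (5 × 10^5 each) with PMA-differentiated THP-1 macrophages in serum-free RPMI for 2 h. After Fc block, stained with PerCP-Cy5.5 anti-CD11b for 20 min at 4 °C. CD11b+CFSE+ fraction measured by flow cytometry.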

A549 [7] = test: Induction of apoptosis in human A549 cells assessed as increase in caspase-3 activity measured up to 48 hrs in presence of gemcitabine […]; type: functional, cell-based
In short: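 A549 cells given compound, gemcitabine, or both. Apoptosis assessed by PI staining, annexin V flow cytometry, cleaved PARP immunoblot, and caspase-3 activity. For caspase-3: drugs at 10 μM for 48 h, then 1 μM NucView 488 substrate for 30 min, with 1 μM Hoechst 33342, read by plate fluorescence.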

[8] = Metabolic stability in human plasma assessed as parent compound remaining at 10 uM measured after 120 mins; type: ADME, cell-free; conditions: read-out: Stability
In short: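 Citrated human plasma spiked to final 10 μM, incubated at 37 °C for 0, 30 and 120 min; quenched with acetonitrile containing internal standard, vortexed, centrifuged at 4 °C; parent remaining quantified by LC-MS/MS in MRM mode on C18 column, formic acid water/acetonitrile gradient.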

[9] = target: T1, Phospholipase D1 (Mus musculus) (UniProt Q9Z280); test: In vivo inhibition of PLD1 in male C57BL/6 mouse allografted with mouse Lewis lung carcinoma cell line assessed as increase in IL-17+ th17 cell population at 10 mg/kg, po by immunofluorescence analysis; type: functional, organism-based
T1 sequence (whole entry): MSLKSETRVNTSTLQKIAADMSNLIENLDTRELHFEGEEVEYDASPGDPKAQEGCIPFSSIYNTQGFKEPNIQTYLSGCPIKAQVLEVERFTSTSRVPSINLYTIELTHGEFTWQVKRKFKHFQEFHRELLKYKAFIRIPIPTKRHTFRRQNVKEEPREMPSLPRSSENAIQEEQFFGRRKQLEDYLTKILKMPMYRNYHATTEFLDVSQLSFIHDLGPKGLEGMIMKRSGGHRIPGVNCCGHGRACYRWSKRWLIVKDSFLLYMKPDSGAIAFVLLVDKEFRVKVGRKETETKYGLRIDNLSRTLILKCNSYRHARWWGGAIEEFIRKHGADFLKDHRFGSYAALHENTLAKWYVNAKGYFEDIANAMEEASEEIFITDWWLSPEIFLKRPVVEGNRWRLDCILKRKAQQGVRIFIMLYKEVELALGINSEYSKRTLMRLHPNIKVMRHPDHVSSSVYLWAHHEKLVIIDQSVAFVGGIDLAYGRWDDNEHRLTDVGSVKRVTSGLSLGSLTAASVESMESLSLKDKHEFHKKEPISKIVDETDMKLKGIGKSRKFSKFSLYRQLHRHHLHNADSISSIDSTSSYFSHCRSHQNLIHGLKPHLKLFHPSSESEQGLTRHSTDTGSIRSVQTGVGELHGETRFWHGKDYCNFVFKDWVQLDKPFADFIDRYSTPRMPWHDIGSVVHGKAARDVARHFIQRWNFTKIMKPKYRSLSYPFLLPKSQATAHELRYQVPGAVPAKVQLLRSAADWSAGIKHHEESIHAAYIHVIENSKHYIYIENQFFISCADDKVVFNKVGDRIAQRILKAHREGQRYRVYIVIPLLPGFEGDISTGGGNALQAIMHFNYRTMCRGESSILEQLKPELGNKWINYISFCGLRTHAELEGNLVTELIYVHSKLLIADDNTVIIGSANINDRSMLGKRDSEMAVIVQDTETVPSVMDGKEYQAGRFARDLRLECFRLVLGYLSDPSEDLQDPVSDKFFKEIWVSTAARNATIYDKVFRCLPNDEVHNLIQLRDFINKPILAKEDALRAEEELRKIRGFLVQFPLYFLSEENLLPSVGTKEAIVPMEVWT
In short: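 Same LLC syngeneic C57BL/6 model, 10 mg/kg PO every other day for 3 weeks. Tumor tissues were stained by immunofluorescence for CD80+ and CD163+ cells, CD8+ T cells, and CD4+/IL-17+ and Treg populations. Nuclei were counterstained with 1 μM Hoechst 33342 and imaged by confocal microscopy.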

[10] = system: Lewis lung carcinoma cell line; test: Antitumor activity against mouse Lewis lung carcinoma cell line allografted in […] male C57BL/6 mouse model assessed as reduction in cell proliferation at 10 mg/kg, po measured every other day for 3 weeks; type: functional, organism-based

remaining at 2 h, 10 µM [8]: 94.6%
SMILES: O=C(CCc1c[nH]c2ccccc12)Nc1cc(C(F)(F)F)cc(C(F)(F)F)c1
inhibition (A549 [1]): Active
IC50 (A549 [2]): 18 µM
IC50 (HCC44): 22.3 µM
IC50 (NCI-H460): 24.9 µM
inhibition (A549 [3]): Active
Activity (A549 [4]): Active
Activity (A549 [5]): Active
Activity (A549 [6]): Active
Activity (A549 [7]): Active
inhibition [9]: Active
Activity [10]: Active
